# Source: ChEMBL document CHEMBL1148766, “Design, synthesis, and evaluation of orally active benzimidazoles and benzoxazoles as vascular endothelial growth factor-2 receptor tyrosine kinase inhibitors” (J Med Chem, 2007)
# What was measured:
# [1] = biological target: T1, Vascular endothelial growth factor receptor 2 (Homo sapiens, UniProt P35968); test: Inhibition of KDR phosphorylation; assay type: functional
# [2] = Clearance in Sprague-Dawley rat at 1 mg/kg, iv; assay type: ADME, organism-based; parameters: dose 1 mg/kg, route intravenous; conditions: in vivo
# Summary of the method: (§1)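 Male Sprague-Dawley rats, n = 3, given 1 mg/kg as a DMSO solution into the femoral vein. Serial jugular-vein blood samples were taken into heparinized tubes over 12-24 h. Parameters were derived by noncompartmental analysis.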
# [3] = Volume of distribution at steady state in Sprague-Dawley rat at 1 mg/kg, iv; assay type: ADME, organism-based; parameters: dose 1 mg/kg, route intravenous; conditions: in vivo, read-out: Vdss; summary of the method: as §1
# [4] = Half life in Sprague-Dawley rat at 1 mg/kg, iv or 10 mg/kg po; assay type: ADME, organism-based; conditions: in vivo
# Summary of the method: (§2)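 Male Sprague-Dawley rats were dosed either into the femoral vein at 1 mg/kg in DMSO (n = 3) or by oral gavage at 10 mg/kg as an Ora-Plus suspension, pH 2.0-2.2 with methanesulfonic acid (n = 2). Serial jugular-vein blood was taken into heparinized tubes over 12-24 h. Parameters were derived by noncompartmental analysis.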
# [5] = Oral bioavailability in Sprague-Dawley rat at 10 mg/kg, po; assay type: ADME, organism-based; conditions: in vivo; summary of the method: as §2
# [6] = biological target: T1, Vascular endothelial growth factor receptor 2; test: Selectivity for VEGF-stimulated HUVEC cell proliferation over FGF-induced HUVEC cell proliferation; assay type: functional, cell-based
# Summary of the method: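 HUVECs seeded at 3000/well in DMEM with 10% FBS, 22 h, then preincubated 2 h with compound serial dilutions. Stimulated with 50 ng/mL VEGF or 20 ng/mL bFGF for 72 h at 37 °C, 5% CO₂. Cells washed, frozen, then quantified with CyQuant dye. IC50s from four-parameter logistic fit; ratio of FGF over VEGF IC50.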
# [7] = Oral bioavailability in Sprague-Dawley rat at 3 mg/kg, po; assay type: ADME, organism-based; conditions: in vivo
# Summary of the method: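 Male Sprague-Dawley rats given 3 mg/kg by oral gavage as an Ora-Plus suspension adjusted to pH 2.0-2.2 with methanesulfonic acid. Serial jugular-vein blood was taken into heparinized tubes over 12-24 h. Noncompartmental analysis.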
# T1 sequence (P35968 whole entry): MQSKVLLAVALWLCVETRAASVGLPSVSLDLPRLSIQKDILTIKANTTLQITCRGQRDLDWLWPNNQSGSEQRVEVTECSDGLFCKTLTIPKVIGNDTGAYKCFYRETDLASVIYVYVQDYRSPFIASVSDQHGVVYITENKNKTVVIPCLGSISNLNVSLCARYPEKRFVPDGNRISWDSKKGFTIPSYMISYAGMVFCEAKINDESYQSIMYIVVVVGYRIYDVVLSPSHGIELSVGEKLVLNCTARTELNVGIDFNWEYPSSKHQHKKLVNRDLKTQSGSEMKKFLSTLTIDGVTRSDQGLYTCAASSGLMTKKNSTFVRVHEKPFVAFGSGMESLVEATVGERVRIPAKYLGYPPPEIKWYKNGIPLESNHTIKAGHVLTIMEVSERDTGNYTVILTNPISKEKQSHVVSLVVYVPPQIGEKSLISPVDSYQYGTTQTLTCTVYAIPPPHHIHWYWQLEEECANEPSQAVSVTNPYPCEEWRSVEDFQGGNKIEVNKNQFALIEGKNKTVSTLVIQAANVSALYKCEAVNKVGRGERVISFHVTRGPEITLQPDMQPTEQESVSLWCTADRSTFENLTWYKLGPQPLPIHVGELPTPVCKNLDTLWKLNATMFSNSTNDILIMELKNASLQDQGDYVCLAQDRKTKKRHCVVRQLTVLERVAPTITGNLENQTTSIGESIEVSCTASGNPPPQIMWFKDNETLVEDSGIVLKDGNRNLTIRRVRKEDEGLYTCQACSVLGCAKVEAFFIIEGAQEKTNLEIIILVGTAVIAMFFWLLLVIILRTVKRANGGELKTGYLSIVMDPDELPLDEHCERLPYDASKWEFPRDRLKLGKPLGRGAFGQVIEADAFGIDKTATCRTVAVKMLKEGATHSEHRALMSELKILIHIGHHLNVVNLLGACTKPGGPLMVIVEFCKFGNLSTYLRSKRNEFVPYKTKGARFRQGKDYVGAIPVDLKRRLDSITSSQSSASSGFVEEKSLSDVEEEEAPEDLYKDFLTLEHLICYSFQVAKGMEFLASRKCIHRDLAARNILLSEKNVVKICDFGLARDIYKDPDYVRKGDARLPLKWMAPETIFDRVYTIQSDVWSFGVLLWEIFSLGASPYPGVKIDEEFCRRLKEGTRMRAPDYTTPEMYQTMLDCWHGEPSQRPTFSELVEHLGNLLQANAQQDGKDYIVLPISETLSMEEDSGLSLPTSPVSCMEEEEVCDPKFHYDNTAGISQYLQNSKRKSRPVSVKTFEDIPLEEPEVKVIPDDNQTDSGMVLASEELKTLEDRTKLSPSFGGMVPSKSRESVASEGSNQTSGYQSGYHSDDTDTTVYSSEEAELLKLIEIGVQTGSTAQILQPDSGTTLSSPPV
Compound,Ki [1],further results
COc1cc2ncnc(Oc3ccc4[nH]c(Nc5ccc(Cl)cc5)nc4c3)c2cc1OC,8 nM,
CNc1cc(Oc2ccc3oc(Nc4ccc(Cl)c(CN5CCN(C)CC5)c4)nc3c2)ncn1,20 nM,
FC(F)(F)c1cc(Nc2nc3ccc(Oc4ccnc5[nH]ccc45)cc3[nH]2)ccc1Cl,48 nM,
CNC(=O)c1cc(Oc2ccc3[nH]c(Nc4cc(OCCN5CCCC5)cc(C(F)(F)F)c4)nc3c2)ccn1,287 nM,
CNc1nccc(Oc2ccc3[nH]c(Nc4ccc(Cl)c(CN5CCN(C)CC5)c4)nc3c2)n1,40 nM,
CNc1nccc(Oc2ccc3oc(Nc4ccc(Cl)c(CN5CCN(C)CC5)c4)nc3c2)n1,25 nM,
FC(F)(F)c1cc(Nc2nc3cc(Oc4ccncc4)ccc3[nH]2)ccc1Cl,160 nM,
CNC(=O)c1cc(Oc2ccc3oc(Nc4ccc(Cl)cc4)nc3c2)ccn1,12 nM,
CNC(=O)c1cc(Oc2ccc3oc(Nc4ccc(Cl)c(OC[C@@H]5CCCN5C)c4)nc3c2)ccn1,,clearance [2]: 56.7 mL/min/kg; Vd [3]: 8.4 L/kg; half-life [4]: 1.8 h; bioavailability [7]: 40%
CNC(=O)c1cc(Oc2ccc3oc(Nc4ccc(Cl)c(OCCN(C)C)c4)nc3c2)ccn1,4 nM,
CNC(=O)c1cc(Oc2ccc3[nH]c(Nc4ccc(C(F)(F)C(F)(F)F)c(OC[C@H]5CCCN5C)c4)nc3c2)ccn1,9 nM,
CNC(=O)c1cc(Oc2ccc3c(c2)nc(Nc2ccc(Cl)c(CN4CCN(C)CC4)c2)n3C)ccn1,10 nM,
CSc1nccc(Oc2ccc3[nH]c(Nc4ccc(Cl)c(CN5CCN(C)CC5)c4)nc3c2)n1,128 nM,
CN1CCN(Cc2cc(Nc3nc4ccc(Oc5ncnc6[nH]ccc56)cc4[nH]3)ccc2Cl)CC1,17 nM,
CNC(=O)c1cc(Oc2cc(Cl)c3oc(Nc4ccc(Cl)c(CN5CCN(C)CC5)c4)nc3c2)ccn1,10 nM,

# Now from value to compound, other results behind:
Ki [1],Compound,further results
0.5 nM,COc1cc2nccc(Oc3ccc4oc(Nc5ccc(Cl)c(OC[C@@H]6CCCN6C)c5)nc4c3)c2cc1OC,
5 nM,CCN(CC)CCOc1cc(Nc2nc3cc(Oc4ccnc(C(=O)NC)c4)ccc3o2)ccc1Cl,
2 nM,CN1CCN(Cc2cc(Nc3nc4cc(Oc5ccnc6ccccc56)ccc4[nH]3)ccc2Cl)CC1,
4 nM,CNC(=O)c1cc(Oc2ccc3oc(Nc4ccc(Cl)c(CN5CCOCC5)c4)nc3c2)ccn1,
2 nM,CNC(=O)c1cc(Oc2ccc3[nH]c(Nc4ccc(C(F)(F)F)c(OC[C@H]5CCCN5C)c4)nc3c2)ccn1,
4 nM,CNC(=O)c1cc(Oc2ccc3oc(Nc4ccc(Cl)c(CN5CCN(C)CC5)c4)nc3c2)ccn1,
3 nM,CN1CCC[C@H]1COc1cc(Nc2nc3cc(Oc4ccnc(C(N)=O)c4)ccc3o2)ccc1Cl,
3 nM,CNC(=O)c1cc(Oc2ccc3oc(Nc4ccc(Cl)c(OCC5CCNCC5)c4)nc3c2)ccn1,
3 nM,CNC(=O)c1cc(Oc2cc(F)c3oc(Nc4ccc(Cl)c(OC[C@@H]5CCCN5C)c4)nc3c2)ccn1,
1.6 nM,"CN1CCCC1COc1cc(Nc2nc3cc(Oc4ccnc5[nH]ccc45)ccc3o2)ccc1Cl (single isomer, unassigned)",clearance [2]: 20.7 mL/min/kg; Vd [3]: 5.02 L/kg; half-life [4]: 2.87 h; bioavailability [5]: 17%
0.2 nM,COc1cc2nccc(Oc3ccc4[nH]c(Nc5ccc(Cl)c(CN6CCN(C)CC6)c5)nc4c3)c2cc1OC,
0.5 nM,COc1cc2nccc(Oc3ccc4oc(Nc5ccc(Cl)c(CN6CCN(C)CC6)c5)nc4c3)c2cc1OC,clearance [2]: 27.2 mL/min/kg; Vd [3]: 12.1 L/kg; half-life [4]: 5.53 h; bioavailability [5]: 67%; Ratio IC50 [6]: 10
2 nM,CN1CCN(Cc2cc(Nc3nc4cc(Oc5ccnc6ccccc56)cc(Cl)c4o3)ccc2Cl)CC1,
0.5 nM,COc1cc2ncnc(Oc3ccc4oc(Nc5ccc(Cl)c(OC[C@@H]6CCCN6C)c5)nc4c3)c2cc1OC,clearance [2]: 14.8 mL/min/kg; Vd [3]: 6.88 L/kg; half-life [4]: 6.14 h; bioavailability [5]: 60%; Ratio IC50 [6]: 10
3.6 nM,CN1CCN(Cc2cc(Nc3nc4cc(Oc5ccnc6ccccc56)ccc4o3)ccc2Cl)CC1,
3 nM,CN1CCN(Cc2cc(Nc3nc4ccc(Oc5ccnc6[nH]ccc56)cc4[nH]3)ccc2Cl)CC1,
2 nM,CN1CCN(Cc2cc(Nc3nc4cc(Oc5ccnc6[nH]ccc56)ccc4o3)ccc2Cl)CC1,
3.9 nM,CNC(=O)c1cc(Oc2ccc3[nH]c(Nc4ccc(Cl)c(CN5CCN(C)CC5)c4)nc3c2)ccn1,
1 nM,CN1CCC[C@@H]1COc1cc(Nc2nc3cc(Oc4ccnc5ccccc45)ccc3[nH]2)ccc1C(F)(F)F,clearance [2]: 16.7 mL/min/kg; Vd [3]: 5.8 L/kg; half-life [4]: 4.8 h; bioavailability [5]: 24%
3 nM,CNC(=O)c1cc(Oc2ccc3[nH]c(Nc4ccc(C(F)(F)F)c(OCCN(C)C)c4)nc3c2)ccn1,
